In the RNAGym collection of RNA variant scans (doi:10.1126/science.aae0568):
Variants at the floor of the assay were thinned out.

B1: tRNA (parent)
chain: GUUCCGUUGGCGUAAUGGUAACGCGUCUCCCUCCUAAGGAGAAGACUGCGGGUUCGAGUCCCGUACGGAACG

Variants of: B1
Experiment: yeast fitness relative to wild type (ratio to wild type); higher = fitter; tRNA-Arg(CCU), competitive growth, 37 C, YPD
Method in brief: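 The tRNA-Arg(CCU) gene variants were made by chemical synthesis with a 3% per-site mutation rate at 69 sites and inserted at the native genomic locus of Saccharomyces cerevisiae. After pooling, the strains were competed in YPD at 37°C for 24 hours in six parallel replicates. Gene amplicons from the start population and each end population were read by 100-nucleotide paired-end sequencing, and Darwinian fitness relative to wild type was taken from genotype frequency changes. Genotypes needed ≥ 100 starting reads, and estimates < 0.5 were set to 0.5.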

U13C A20G C49U C66U A70C and U13C A20G U54C cannot be ordered by yeast fitness: no more than 0.5 for the first, no more than 0.5 for the second.

First: U13C A20U
Second: U13C A20U C62U
The yeast fitness of the first is higher: 1.12 for the first, 0.731 for the second.

Compared with U13C A21G, U13C A21G A42U A57U C62U is lower in yeast fitness: 1.09 for the first, no more than 0.5 for the second.

First: U13C A21G C31G
Second: U13C A21G U28C C31G
The yeast fitness of the first is higher: 0.754 for the first, 0.539 for the second.

Going from U13C A21G U35A C55U A65G to U13C A36C, the yeast fitness rises from no more than 0.5 to 0.643.

Going from U13C A36C C55U G68C to U13C A36C C61A, the yeast fitness rises from no more than 0.5 to 0.651.

First: U13C A36C G67U
Second: U13C A36G
The yeast fitness of the first is lower: 0.637 for the first, 1.01 for the second.

Going from U13C A36G A40C to U13C A36G C62U, the yeast fitness rises from 0.61 to 0.693.

Going from U13C A36U C62G A65G to U13C A36U G51C, the yeast fitness falls from 0.671 to no more than 0.5.

First: U13C A37C
Second: U13C A37G
The yeast fitness of the first is higher: 0.713 for the first, 0.694 for the second.

Going from U13C A37G C60A A65U to U13C A37G G58A, the yeast fitness rises from no more than 0.5 to 0.647.

U13C A37U A42U C66A A69C and U13C A37U C62A cannot be ordered by yeast fitness: no more than 0.5 for the first, no more than 0.5 for the second.

Going from U13C A40C C66A to U13C A40G C62G, the yeast fitness falls from 0.567 to no more than 0.5.

Going from U13C A40G G63A G67A to U13C A40U, the yeast fitness rises from no more than 0.5 to 1.03.

Compared with U13C A40U A57G, U13C A40U A69U is higher in yeast fitness: 0.688 for the first, 0.793 for the second.

Going from U13C A42C to U13C A42G C61G, the yeast fitness falls from 0.932 to no more than 0.5.

First: U13C A42G G56U
Second: U13C A42U
The yeast fitness of the first is lower: no more than 0.5 for the first, 0.923 for the second.

Compared with U13C A42U U47C G51A A70C, U13C A42U U54C is higher in yeast fitness: no more than 0.5 for the first, 0.592 for the second.

Compared with U13C A43G, U13C A43G A45U is lower in yeast fitness: 0.984 for the first, 0.587 for the second.

First: U13C A43G G52C
Second: U13C A43U A69C
The yeast fitness of the first is lower: no more than 0.5 for the first, 0.766 for the second.

Compared with U13C A43U A70C, U13C A43U C49U is higher in yeast fitness: 0.679 for the first, 0.716 for the second.

Compared with U13C A43U C60G, U13C A45C G50U is lower in yeast fitness: 0.546 for the first, no more than 0.5 for the second.

Going from U13C A45C G50U A57G to U13C A45G, the yeast fitness rises from no more than 0.5 to 0.916.

U13C A45G C61G and U13C A45U A57G cannot be ordered by yeast fitness: no more than 0.5 for the first, no more than 0.5 for the second.

First: U13C A45U G63C
Second: U13C A57C
The yeast fitness of the first is lower: no more than 0.5 for the first, 0.67 for the second.

Compared with U13C A65C, U13C A65U is higher in yeast fitness: 0.873 for the first, 1.02 for the second.

First: U13C A69C
Second: U13C A70G
The yeast fitness of the first is lower: 0.995 for the first, 1.03 for the second.

Going from U13C A70U to U13C C22A C24A, the yeast fitness falls from 0.945 to no more than 0.5.

U13C C22A C29U and U13C C22G C27A G51C A70U cannot be ordered by yeast fitness: no more than 0.5 for the first, no more than 0.5 for the second.

First: U13C C22G G38C A45U C49G
Second: U13C C22U
The yeast fitness of the first is lower: no more than 0.5 for the first, 0.932 for the second.

First: U13C C22U A45U G48A C55A
Second: U13C C22U C27U A37C
The yeast fitness of the first is lower: no more than 0.5 for the first, 0.563 for the second.

U13C C22U C27U A37C A57G and U13C C22U C27U A37C G67A cannot be ordered by yeast fitness: no more than 0.5 for the first, no more than 0.5 for the second.

First: U13C C22U G38C
Second: U13C C22U G38C A57C
The yeast fitness of the first is lower: no more than 0.5 for the first, 0.599 for the second.

U13C C22U G38C A57U and U13C C22U G38C A70U cannot be ordered by yeast fitness: no more than 0.5 for the first, no more than 0.5 for the second.

Going from U13C C22U G39C to U13C C24A, the yeast fitness rises from 0.512 to 0.69.

Compared with U13C C24G C60G, U13C C24G C61A is higher in yeast fitness: no more than 0.5 for the first, 0.54 for the second.

Going from U13C C24G G38C to U13C C24U, the yeast fitness rises from 0.592 to 1.01.

Compared with U13C C24U U53A C66U, U13C C27A is higher in yeast fitness: no more than 0.5 for the first, 0.963 for the second.

Compared with U13C C27G A37U C60A, U13C C27U A37C is lower in yeast fitness: 0.727 for the first, no more than 0.5 for the second.

First: U13C C27U A69U
Second: U13C C27U C55A A69U
The yeast fitness of the first is higher: 0.648 for the first, no more than 0.5 for the second.

First: U13C C29A A37U C49A
Second: U13C C29A C33G U35C G51A
The yeast fitness of the first is lower: no more than 0.5 for the first, 0.503 for the second.

Compared with U13C C29A G51C, U13C C29G A36G G41A G48C is lower in yeast fitness: 0.624 for the first, no more than 0.5 for the second.

U13C C29G A36U G41C A45C C49U U54C C61U and U13C C29G A45U C62U cannot be ordered by yeast fitness: no more than 0.5 for the first, no more than 0.5 for the second.

Compared with U13C C29U, U13C C29U C31U U54G A65U G67A is lower in yeast fitness: 0.831 for the first, no more than 0.5 for the second.

Compared with U13C C29U G56C, U13C C30A is higher in yeast fitness: no more than 0.5 for the first, 0.825 for the second.

Going from U13C C30A G38A C55A A65C to U13C C30G, the yeast fitness rises from no more than 0.5 to 0.578.

U13C C30G U35C and U13C C30U A40G C55A G63C A65C cannot be ordered by yeast fitness: no more than 0.5 for the first, no more than 0.5 for the second.

First: U13C C30U C33U
Second: U13C C30U C33U A69U A70G
The yeast fitness of the first is lower: 0.537 for the first, 0.568 for the second.

Compared with U13C C31A, U13C C31A G56C is lower in yeast fitness: 0.901 for the first, 0.57 for the second.

U13C C31G C33A C66A and U13C C31G C33G cannot be ordered by yeast fitness: no more than 0.5 for the first, no more than 0.5 for the second.

First: U13C C31G U47G U53G C61U G68A
Second: U13C C31U
The yeast fitness of the first is lower: 0.591 for the first, 1.01 for the second.

U13C C31U A43G C60G and U13C C31U A57G C60U U64A C66A A69C cannot be ordered by yeast fitness: no more than 0.5 for the first, no more than 0.5 for the second.

U13C C31U C34U A40G U47A and U13C C31U C62A G63A cannot be ordered by yeast fitness: no more than 0.5 for the first, no more than 0.5 for the second.

First: U13C C31U G41C C61U
Second: U13C C31U G56C
The yeast fitness of the first is higher: 0.53 for the first, no more than 0.5 for the second.

U13C C31U G58C C61A A69U and U13C C31U U54C G58C C61A A69U cannot be ordered by yeast fitness: no more than 0.5 for the first, no more than 0.5 for the second.

U13C C33A A36C G63C C66G and U13C C33A A36U cannot be ordered by yeast fitness: no more than 0.5 for the first, no more than 0.5 for the second.

U13C C33G G56C and U13C C34G C46U A57U C60G A65C cannot be ordered by yeast fitness: no more than 0.5 for the first, no more than 0.5 for the second.

U13C C34G C55A and U13C C34G C62U cannot be ordered by yeast fitness: no more than 0.5 for the first, no more than 0.5 for the second.

Compared with U13C C34G G67A, U13C C34U is higher in yeast fitness: no more than 0.5 for the first, 0.668 for the second.

Going from U13C C46G C62G to U13C C46U G48A, the yeast fitness rises from no more than 0.5 to 0.732.

First: U13C C49G
Second: U13C C49G C62U
The yeast fitness of the first is higher: 0.896 for the first, 0.533 for the second.

U13C C49G G50C A65U and U13C C49G U53C A57C cannot be ordered by yeast fitness: no more than 0.5 for the first, no more than 0.5 for the second.

Going from U13C C49U to U13C C55A A65U, the yeast fitness falls from 1.01 to no more than 0.5.

First: U13C C55A A69U
Second: U13C C55G C61G C66U
The yeast fitness of the first is higher: 0.624 for the first, no more than 0.5 for the second.

Compared with U13C C55U, U13C C55U A65U is lower in yeast fitness: 0.837 for the first, no more than 0.5 for the second.

Going from U13C C60A to U13C C60A A70G, the yeast fitness falls from 0.685 to 0.588.

Compared with U13C C60G A69C, U13C C60U is higher in yeast fitness: no more than 0.5 for the first, 0.725 for the second.

First: U13C C61A G67A
Second: U13C C61G
The yeast fitness of the first is lower: no more than 0.5 for the first, 0.609 for the second.

First: U13C C61G G67U
Second: U13C C62A
The yeast fitness of the first is lower: 0.6 for the first, 0.68 for the second.

Going from U13C C62U to U13C C66A, the yeast fitness falls from 1.01 to 0.556.

Compared with U13C C66G, U13C G18A is higher in yeast fitness: 0.742 for the first, 0.843 for the second.

First: U13C G18A A69C
Second: U13C G18A C66G
The yeast fitness of the first is higher: 0.719 for the first, 0.662 for the second.

First: U13C G18A G41A C62G A65U
Second: U13C G23A C29G A45U C62U
The yeast fitness of the first is higher: 0.619 for the first, no more than 0.5 for the second.

First: U13C G23C
Second: U13C G23C A70G
The yeast fitness of the first is lower: 0.511 for the first, 0.585 for the second.

Going from U13C G23C C49U to U13C G25A, the yeast fitness rises from no more than 0.5 to 0.902.

Compared with U13C G25A A69U, U13C G25A C31U is lower in yeast fitness: 0.767 for the first, 0.749 for the second.

Going from U13C G25C to U13C G25C A40C, the yeast fitness falls from 0.996 to 0.667.

Compared with U13C G25C C30G, U13C G25C C60U C62U is lower in yeast fitness: 0.611 for the first, no more than 0.5 for the second.

First: U13C G38A
Second: U13C G38A A70U
The yeast fitness of the first is higher: 0.708 for the first, 0.525 for the second.

First: U13C G38C A40U C49A C66A
Second: U13C G38C A43C G51C G56C
The yeast fitness of the first is lower: no more than 0.5 for the first, 0.531 for the second.

First: U13C G38C A43C G51C G56C A69G
Second: U13C G39A
The yeast fitness of the first is lower: no more than 0.5 for the first, 0.982 for the second.

First: U13C G44A
Second: U13C G44A A69U
The yeast fitness of the first is higher: 0.827 for the first, 0.696 for the second.

Compared with U13C G44C, U13C G44C G58A is higher in yeast fitness: 0.913 for the first, 0.927 for the second.

With U13C G48A C61G A69C the yeast fitness was 0.594.
